Activity calls are given as the source filed them. No cut-off for these calls is given here.
Experiments:
[1] = biological target: T1, C3a anaphylatoxin chemotactic receptor (Homo sapiens, UniProt Q16581); test: Agonist activity at C3a receptor in human MDM cells assessed as induction of intracellular calcium release measured at 1 sec interval for => 200 secs by Fluo-3 AM dye-based FLIPR assay; assay type: cell-based
T1 sequence (Q16581 whole entry): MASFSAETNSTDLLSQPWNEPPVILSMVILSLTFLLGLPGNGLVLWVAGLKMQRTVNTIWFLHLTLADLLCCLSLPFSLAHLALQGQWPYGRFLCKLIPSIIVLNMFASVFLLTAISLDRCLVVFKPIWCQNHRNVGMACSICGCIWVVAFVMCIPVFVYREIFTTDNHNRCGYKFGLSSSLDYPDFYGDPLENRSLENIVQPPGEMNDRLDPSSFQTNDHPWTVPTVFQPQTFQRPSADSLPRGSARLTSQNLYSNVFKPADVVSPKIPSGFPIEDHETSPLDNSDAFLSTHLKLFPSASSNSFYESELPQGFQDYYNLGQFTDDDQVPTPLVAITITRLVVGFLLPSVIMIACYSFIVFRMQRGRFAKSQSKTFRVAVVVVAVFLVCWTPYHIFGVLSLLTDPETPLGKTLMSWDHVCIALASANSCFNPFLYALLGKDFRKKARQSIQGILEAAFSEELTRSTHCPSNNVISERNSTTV
Procedure, shortened: (§1)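 HMDMs were differentiated from CD14⁺ monocytes with M-CSF (100 ng/mL) for 7 days and seeded overnight at 5 × 10⁴ cells/well. Cells were loaded with 4 μM Fluo-3 AM for 1 h at 37 °C, then placed in HBSS with 2.5 mM probenecid and 20 mM HEPES, pH 7.4. Agonist was added on FLIPR and read at ex 495/em 520 nm. EC50 is relative to the maximum from 1 μM C3a; n ≥ 3.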

[2] = biological target: T1, C3a anaphylatoxin chemotactic receptor; test: Antagonist activity at C3a receptor in human MDM cells assessed as inhibition of C3a-induced intracellular calcium release preincubated for 30 mins followed by C3a addition and measured at 1 sec interval for => 200 secs by Fluo-3 AM dye-based FLIPR assay; assay type: functional, cell-based; conditions: read-out: IC50
Procedure, shortened: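 Macrophages were derived from CD14⁺ monocytes (M-CSF, 7 days) and dye-loaded with 4 μM Fluo-3 AM for 1 h at 37 °C in HBSS/probenecid/HEPES, pH 7.4. Antagonist was preincubated for 30 min at 37 °C before addition of synthetic full-length human C3a (100 nM). FLIPR fluorescence was read at ex 495/em 520 nm. Percent response was plotted against log concentration; n ≥ 3.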

[3] = biological target: T1, C3a anaphylatoxin chemotactic receptor; test: Partial agonist activity at C3a receptor in human MDM cells assessed as induction of intracellular calcium release at higher concentration measured at 1 sec interval for => 200 secs by Fluo-3 AM dye-based FLIPR assay relative to control; assay type: cell-based; procedure, shortened: as §1
[4] = biological target: T2, C5a anaphylatoxin chemotactic receptor 1 (Homo sapiens) (UniProt P21730); test: Antagonist activity at C5a receptor in human MDM cells assessed as inhibition of C5a-induced intracellular calcium release preincubated for 30 mins followed by C5a addition and measured at 1 sec interval for => 200 secs by Fluo-3 AM dye-based FLIPR assay; assay type: functional, cell-based
T2 sequence (whole entry): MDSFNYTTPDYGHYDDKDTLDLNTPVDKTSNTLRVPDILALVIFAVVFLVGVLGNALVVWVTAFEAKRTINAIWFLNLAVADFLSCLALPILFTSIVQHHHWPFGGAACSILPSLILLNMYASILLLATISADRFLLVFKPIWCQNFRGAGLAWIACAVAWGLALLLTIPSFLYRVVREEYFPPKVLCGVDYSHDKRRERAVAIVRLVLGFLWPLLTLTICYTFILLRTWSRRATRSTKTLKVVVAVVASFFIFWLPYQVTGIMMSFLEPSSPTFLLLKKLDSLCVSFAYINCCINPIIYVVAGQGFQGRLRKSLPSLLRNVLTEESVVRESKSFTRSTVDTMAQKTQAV
Procedure, shortened: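 HMDMs from CD14+ monocytes after 7 days in M-CSF; 5 × 10⁴ cells/well seeded overnight. Cells loaded 1 h at 37 °C with 4 μM Fluo-3 AM, then washed into HBSS with 2.5 mM probenecid and 20 mM HEPES, pH 7.4. Antagonist preincubated 30 min at 37 °C before C5a. Fluorescence (ex 495/em 520 nm) read every 1 s for ≥200 s.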

[5] = Stability of the compound in rat liver microsomes at 1 uM preincubated for 5 mins followed by NADPH addition and measured after 1 hr by LC-MS/MS analysis; assay type: ADME, Microsome
Procedure, shortened: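 Compound at 1 μM in 100 mM phosphate buffer, pH 7.4 (0.1% DMSO), was incubated with rat liver microsomes […] at 37 °C before further NADPH was added. Aliquots taken at 0, 5, 15, 30 and 60 min were quenched in MeCN/H₂O (9:1), centrifuged and analysed by LC-MS/MS. Microsomal activity was confirmed in parallel with SLIGRL-NH₂; n = 3.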

[6] = biological target: T3, C3a anaphylatoxin chemotactic receptor (Homo sapiens) (UniProt Q16581); test: Displacement of Eu-DTPA-C3a from Galpha16-coupled C3a receptor (unknown origin) expressed in HEK293 cells measured after 60 mins by time-resolved fluorescence assay; assay type: cell-based
T3 sequence (whole entry): T1 sequence (Q16581 whole entry)

[7] = AUC (0 to 8 hrs) in Wistar rat at 0.5 mg/kg, iv by LC-MS/MS analysis; assay type: ADME, organism-based; parameters: time < 8 hr, dose 0.5 mg/kg, route intravenous; conditions: in vivo
Procedure, shortened: (§2)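 Male Wistar rats with jugular vein catheter, fasted overnight; dosed p.o. by gavage in olive oil or i.v. via catheter in 50% DMSO. Blood drawn from conscious unrestrained rats 5 min before dosing, then 5, 15, 30 min and 1–8 h after. Volume replaced with heparinized saline. Rats fed after 4 h sample. n = 3 per route.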

[8] = Volume of distribution in Wistar rat at 0.5 mg/kg, iv by LC-MS/MS analysis; assay type: ADME, organism-based; conditions: in vivo; procedure, shortened: as §2
[9] = Elimination half-life in Wistar rat at 0.5 mg/kg, iv by LC-MS/MS analysis; assay type: ADME, organism-based; conditions: in vivo, read-out: beta t1/2; procedure, shortened: as §2
[10] = Stability of the compound in rat plasma at 1 mM measured after 4 hrs by LC-MS analysis; assay type: ADME, cell-free
Procedure, shortened: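 Compound added to rat plasma from 1 mM DMSO stock (stock concentration) and incubated at 37 °C. Samples taken at 0, 5, 15, 30, 60, 120 and 240 min, quenched in MeCN/H₂O 9:1, centrifuged and analyzed by LC-MS. Plasma activity checked with SLIGRL-NH₂.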

[11] = Clearance in Wistar rat at 0.5 mg/kg, iv by LC-MS/MS analysis; assay type: ADME, organism-based; conditions: in vivo; procedure, shortened: as §2
[12] = AUC (0 to 8 hrs) in Wistar rat at 10 mg/kg, po by LC-MS/MS analysis; assay type: ADME, organism-based; parameters: dose 10 mg/kg, time < 8 hr, route oral; conditions: in vivo; procedure, shortened: as §2
[13] = Tmax in Wistar rat at 10 mg/kg, po by LC-MS/MS analysis; assay type: ADME, organism-based; conditions: in vivo; procedure, shortened: as §2
[14] = Cmax in Wistar rat at 10 mg/kg, po by LC-MS/MS analysis; assay type: ADME, organism-based; parameters: dose 10 mg/kg, route oral; conditions: in vivo; procedure, shortened: as §2
Rattus norvegicus = test: Antiinflammatory activity in Wistar rat model of BR103-induced paw edema assessed as reduction in hind paw swelling at 10 mg/kg, po administered via gavage pretreated for 2 hrs followed by BR103 challenge and measured after 30 mins by digital caliper method relative to control; assay type: functional; parameters: scale not given: the % may be the effect or the level left
Procedure, shortened: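 Male Wistar rats were given antagonist at 10 mg/kg by oral gavage in olive oil 2 h before intraplantar BR103 (350 μg in 100 μL of 5% DMSO). Sham paws received vehicle; sham and control rats received olive oil only. Paw thickness and width were measured with digital calipers at 0, 0.5, 1 and 2 h after agonist; n = 3 per group.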

Row | Structure (SMILES) | EC50 ([1]; read-out: EC50) [µM] | EC50 ([1]; read-out: pEC50 (converted)) [µM] | IC50 [2] [µM] | other results
1 | CC(c1ccccc1)c1ccc(C(=O)N[C@@H](CCCNC(=N)N)C(=O)O)s1 (mixture of isomers) | > 100 | > 100 | > 10 | –
2 | N=C(N)NCCC[C@H](NC(=O)c1sc(C(c2ccccc2)c2ccccc2)cc1Br)C(=O)O | – | 100 | 0.51 | Activity [3]: 30 to 80%
3 | N=C(N)NCCC[C@H](NC(=O)c1ccc(C(c2ccccc2)C2CCCCC2)s1)C(=O)O (mixture of isomers) | 0.07 | – | 0.004 | Activity [3]: <= 30%
4 | CC(=O)N[C@@H](Cc1ccccc1)C(=O)N[C@H]1CCCNC(=O)[C@H](CCCN=C(N)N)NC(=O)[C@H](Cc2c[nH]c3ccccc23)NC(=O)[C@@H](CC2CCCCC2)NC(=O)[C@@H]2CCCN2C1=O | – | – | – | inhibition [4]: Active
5 | N=C(N)NCCC[C@H](NC(=O)c1ccc(C2CCCCCCCCCCC2)s1)C(=O)O | > 100 | > 100 | > 100 | –
6 | Cc1cc(C(c2ccc(O)cc2)c2ccc(O)cc2)sc1C(=O)N[C@@H](CCCNC(=N)N)C(=O)O | > 100 | > 100 | 0.79 | Stability [5]: Stable
7 | CC(C)=C(c1ccccc1)c1ccc(C(=O)N[C@@H](CCCNC(=N)N)C(=O)O)s1 | > 100 | > 100 | 4.4 | –
8 | Cc1[nH]c(C(c2ccccc2)c2ccccc2)nc1C(=O)N[C@@H](CCCNC(=N)N)C(=O)O | – | – | – | inhibition [6]: Dose-dependent effect
9 | N=C(N)NCCC[C@H](NC(=O)c1ccc(C(c2ccc(Cl)cc2)c2ccc(Cl)cc2)s1)C(=O)O | > 100 | > 100 | 0.03 | AUC(0-t) at 8 h [7]: 1800 ng·h/mL; Vd [8]: 0.3 L; half-life [9]: 1.02 h; Stability [10]: Stable; Stability [5]: Stable; clearance [11]: 4.6 mL/min/kg; AUC(0-t) at 8 h [12]: 814 ng·h/mL; Tmax [13]: 4 h; Cmax [14]: 143 ng/mL; Activity (Rattus norvegicus): 45%
10 | Cc1cc(C(c2cccc(Cl)c2)c2cccc(Cl)c2)sc1C(=O)N[C@@H](CCCNC(=N)N)C(=O)O | 0.046 | – | 0.003 | Activity [3]: <= 80%
11 | Cc1cc(C(=O)N[C@@H](CCCNC(=N)N)C(=O)O)sc1C(c1ccccc1)c1ccccc1 | > 100 | > 100 | 0.14 | –
12 | CCC(c1ccccc1)c1ccc(C(=O)N[C@@H](CCCNC(=N)N)C(=O)O)s1 (mixture of isomers) | > 100 | > 100 | 2.3 | –
13 | N=C(N)NCCC[C@H](NC(=O)c1sc(C(c2ccccc2)c2ccccc2)cc1-c1ccccc1)C(=O)O | > 100 | > 100 | > 100 | –
14 | N=C(N)NCCC[C@H](NC(=O)c1ccc(C(c2cccc(Cl)c2)c2cccc(Cl)c2)s1)C(=O)O | 0.05 | – | 0.006 | Activity [3]: <= 60%
15 | N=C(N)NCCC[C@H](NC(=O)c1sc(C(c2ccccc2)c2ccccc2)c2c1CCCC2)C(=O)O | > 100 | > 100 | 2.4 | –
16 | N=C(N)NCCC[C@H](NC(=O)c1cnc(C(c2ccccc2)c2ccccc2)s1)C(=O)O | > 100 | > 100 | 0.6 | –
17 | Cc1cc(C(c2ccc(F)cc2)c2ccc(F)cc2)sc1C(=O)N[C@@H](CCCNC(=N)N)C(=O)O | > 100 | > 100 | 0.035 | Activity [3]: 30 to 80%
18 | N=C(N)NCCC[C@H](NC(=O)c1cc(-c2ccccc2)c(C(c2ccccc2)c2ccccc2)s1)C(=O)O | > 100 | > 100 | 0.14 | –
19 | COc1ccc(C(c2ccc(OC)cc2)c2ccc(C(=O)N[C@@H](CCCNC(=N)N)C(=O)O)s2)cc1 | > 100 | > 100 | 6.1 | –
20 | N=C(N)NCCC[C@H](NC(=O)c1ccc(C(c2ccccc2)c2ccc3ccccc3c2)s1)C(=O)O (mixture of isomers) | > 100 | > 100 | 0.09 | –
21 | N=C(N)NCCC[C@H](NC(=O)c1ccc(C(c2ccc(F)cc2)c2ccc(F)cc2)s1)C(=O)O | > 10 | > 10 | 0.1 | –
22 | COc1ccc(C(c2ccc(OC)cc2)c2cc(C)c(C(=O)N[C@@H](CCCNC(=N)N)C(=O)O)s2)cc1 | > 100 | > 100 | 2 | –
23 | N=C(N)NCCC[C@H](NC(=O)c1ccc(Cc2ccccc2)s1)C(=O)O | > 100 | > 100 | > 10 | –
24 | N=C(N)NCCC[C@H](NC(=O)c1ccc(C(c2ccccc2)c2ccccn2)s1)C(=O)O (mixture of isomers) | > 100 | > 100 | 0.04 | Activity [3]: 30 to 80%
25 | N=C(N)NCCC[C@H](NC(=O)c1ccc(C(Cc2ccccc2)Cc2ccccc2)s1)C(=O)O | > 100 | > 100 | 0.1 | –
26 | CCC(Cc1ccccc1)c1ccc(C(=O)N[C@@H](CCCNC(=N)N)C(=O)O)s1 (mixture of isomers) | > 100 | > 100 | 0.2 | –
